Measured values published in ChEMBL document CHEMBL4513216, “Probing the Open Global Health Chemical Diversity Library for Multistage-Active Starting Points for Next-Generation Antimalarials” (ACS Infect Dis, 2020).

Test: Toxicity liver stage against HepG2, at 10uM
Type: cell-based
Design: test concentration 10 uM, cell line HepG2-A16-CD81EGFP
Details: human, HepG2-A16-CD81EGFP cells; read-out: INHIBITION
In short: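 Uninfected HepG2-A16-CD81EGFP cells, 3 × 10^3 per well, 1536-well, plated on prespotted compound at 10 μM final, parasite-free screening media added to match infected plates; puromycin 10 μM positive, DMSO 0.5% negative; run in parallel with 48 h PbLuc assay at 37 °C, 5% CO2; viability by CellTiter-Glo luminescence, normalized to controls.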

| SMILES | cytotoxicity at 10 µM [%] |
| --- | --- |
| NS(=O)(=O)c1cccnc1NCc1ccco1 | -8.21 |
| O=C(NC[C@H]1OC[C@@H](NC2CCC(F)(F)CC2)[C@@H]1O)C1CC1 | -1.39 |
| Fc1ccc(-c2noc([C@@H]3Cc4nc[nH]c4CN3)n2)cc1 | -5.9 |
| Cn1c(C(=O)N2CC[C@@]3(O)CCCC[C@H]3C2)cc2ccccc21 | -46.8 |
| Cc1n[nH]c2c1C(c1ccc3c(c1)OCCO3)SCC(=O)N2 (stereo not given) | -0.37 |
| Cc1cccc(-n2ncc3c(=O)n(CCN4CCCCC4)cnc32)c1C | -6.57 |
| CCOCC(=O)NCCn1ccc(-c2ccccn2)n1 | 11.4 |
| CCc1cnc(N2C[C@H]3CN(Cc4ccc(OC)cc4)C(=O)[C@H]3C2)nc1 | 11.6 |
| Cc1cc(CN2C[C@@H]3CN(Cc4ccsc4)CCO[C@@H]3C2)no1 | -139 |
| COCCN1CCC2(CC1)CC(CC(N)=O)c1ccc(F)cc12 (stereo not given) | 8.98 |
| O=C(c1cnccn1)N1CCCC2(CCCN2Cc2cccnc2)C1 (stereo not given) | -1.01 |
| COc1cc(CO)c(OC)c2c1OCO2 | -2.93 |
| CC(C)c1nnc2ccc(N3CCC(C(=O)O)CC3)nn12 | -1.92 |
| COc1ccc(NC(=O)N2CCCC2c2ccco2)cc1OC (stereo not given) | -7.07 |
| CS(=O)(=O)N1CCCC12CCCN(S(=O)(=O)c1cc(F)cc(F)c1)C2 (stereo not given) | 10.9 |
| CCc1ncnc2c1CCN(C(=O)N1CCCC1)CC2 | 5.46 |
| Cc1nc([C@@H]2C[C@@H]3CCN(C(=O)c4ccnnc4)C[C@H]3O2)sc1C | 2.68 |
| CCCn1nccc1C(=O)Nc1nc(C)c(C)s1 | -6.19 |
| Cc1ccc(CNC(=O)c2cc(NC(=O)C3CC3)n(C)n2)o1 | 4.82 |
| CCn1ccc(NC(=O)c2cc(C)on2)n1 | -2.23 |
| O=C(c1cc(-c2ccco2)cs1)N1CCOCC1 | 4.81 |
| CCn1nc(C)c2nc(C(C)C)nc(NCCCO)c21 | 6.48 |

| SMILES | cytotoxicity at 10 µM [%] |
| --- | --- |
| Cc1nn(CC(C)C)cc1S(=O)(=O)N(C)Cc1nonc1C | 11.3 |
| COCc1ccc(OC)c(CNC2CCCNC2=O)c1 (stereo not given) | 3.66 |
| O=C(O)[C@@H]1CCN(C(=O)Cc2ccccn2)[C@@H]1c1ccc(F)cc1 | 4.22 |
| O[C@H]1CN(Cc2c[nH]nc2-c2ccccc2)CC[C@@]12CCCO2 | 10.3 |
| CN(C)S(=O)(=O)N1CCC(c2ccncn2)CC1 | -20.5 |
| O=C(O)c1ccccc1CN1CCC(c2ccnc3ccnn23)CC1 | -37.8 |
| CC(C)c1cc(O)nc(C2CCCN2C(=O)C2CC2)n1 (stereo not given) | -25.1 |
| Cc1c(C2CCCN(C(=O)c3ccn(C)n3)C2)n2c(nc1=O)CCC2 (stereo not given) | 0.862 |
| CC(=O)Nc1nc(C2CCN(C(=O)c3ccncc3)CC2)cs1 | -9.44 |
| COC(=O)CN1CCC(C(F)(F)F)CC1 | 8.12 |
| CCCS(=O)(=O)NC(=O)c1ccc(-n2nc(C)cc2C)cc1 | 1.36 |
| COc1ccc(Cl)cc1CN1CC(n2cccn2)C1 | -1.73 |
| O=C(NC1=NCCS1)C1CSCN1C(=O)C1CCCC1 (stereo not given) | 6.8 |
| CC(C)Cc1nc(CN2CCC(N3CCN(C)C3=O)CC2)no1 | 14 |
| CNS(=O)(=O)CC1CCCN1c1ccccn1 (stereo not given) | 2.83 |
| CN(C)c1ccc(C(=O)Nc2cnn(Cc3ccccn3)c2)cc1 | -8.36 |
| CS(=O)(=O)CCNC(=O)N1CC2(CCCC2)c2ccccc21 | 0.883 |
| COc1ccc(Cl)cc1CCNC(=O)NCc1cnn(C)c1C | 3.87 |
| O=C(CNC(=O)c1cc(Cl)ccn1)Nc1nccs1 | -1.87 |
| CCc1nccn1CC1CCCN1S(=O)(=O)N1CCCOCC1 (stereo not given) | -11.5 |
| CCC(CC)NC(=O)c1nc2n(n1)-c1ccccc1S(=O)(=O)N2 | 8.3 |
| Clc1cccnc1N1CCC(NCc2cccc3cn[nH]c23)C1 (stereo not given) | 13.7 |

| SMILES | cytotoxicity at 10 µM [%] |
| --- | --- |
| O=C(Nc1cnn(Cc2ccc(Cl)cc2)c1)N[C@@H]1C=C[C@H](CO)C1 | -2.96 |
| CCc1nnc(SC2CCCN(c3cccc(F)c3)C2=O)n1C (stereo not given) | 7.17 |
| CC(C)(C)OC(=O)NCC1CCCCN1Cc1ccccn1 (stereo not given) | -3.59 |
| Cc1cc(CN2CCN(C(=O)CCc3cccs3)CC2)on1 | -5 |
| Cc1nc(C)n(CC2CCCCN2Cc2nnc(-c3ccco3)o2)n1 (stereo not given) | -10.2 |
| COCc1ccccc1NC(=O)NCc1ccc(OCC2CC2)nc1 | 3.88 |
| Cn1ccc2c(C(=O)N3CCN(C(=O)C4CCCC4)CC3)cccc21 | -0.53 |
| CC(C)(C(=O)NCC(=O)NCc1ccccc1)c1ccccc1F | 4.63 |
| O=C(NC1CCCN(c2ccccc2F)C1)c1ccon1 (stereo not given) | -6.43 |
| CC(NS(=O)(=O)CCc1ccccn1)c1ccccc1Br (stereo not given) | -4.74 |
| O=C1CN(C(=O)C2CCOCC2)CCN1Cc1ccc(Cl)cc1 | -146 |
| CCc1nnc2n1CCN(C(=O)C(OC)c1ccccc1)C2 (stereo not given) | 3.65 |
| COCCN(Cc1ccccc1)Cc1nc(-c2ccsc2)no1 | 5.6 |
| CCNC(=O)CN(Cc1ccoc1)C1CCCCC1 | 7.59 |
| O=C(Nc1ccccc1Cn1cccn1)N1CCCC(N2CCCC2)C1 (stereo not given) | 5.6 |
| CCOCCN1CCN(CC(O)c2ccc(OC)cc2)CC1 (stereo not given) | -2.28 |
| COc1c(C)cnc(CN2CCCC2c2noc(C)n2)c1C (stereo not given) | -3.75 |
| Cc1nsc(NCc2ccc(S(=O)(=O)N(C)C(C)C)cc2)n1 | 16.2 |
| CCN(CC1CCCO1)S(=O)(=O)N1CCCCCC1 (stereo not given) | -1 |
| CC(O)CC(C)(C)CNC(=O)NCc1cccc(-n2cncn2)c1 (stereo not given) | -4.79 |
| CS(=O)(=O)NCCNC(=O)C1(c2cccc(Cl)c2)CC1 | 5.63 |
| CC(=O)N1CCO[C@@H]2CN(S(=O)(=O)c3ccc(C)cc3)CC[C@@H]2C1 | 8.28 |

| SMILES | cytotoxicity at 10 µM [%] |
| --- | --- |
| CNC(=O)[C@H]1C[C@@H]2CCN(Cc3ccc4c(c3)OCO4)C[C@@H]2O1 | 5.79 |
| Cc1cn2c(=O)c(-c3ccnc(NC4CCOCC4)n3)cnc2s1 | -5.5 |
| COCCNS(=O)(=O)c1cccc2c1CN(C(=O)c1ccoc1)CC2 | -3.88 |
| COc1ccc(OCc2cc(C(=O)N3CCCCO3)n[nH]2)c(Cl)c1 | 8.15 |
| Cc1cncc(C(=O)N2CCNCC2C(=O)NCc2ccncc2)c1 (stereo not given) | -4 |
| O=C(Nc1cnc2n1CCCC2)c1cccc(OCC(F)(F)F)c1 | -0.651 |
| CC(C)=CCN1CCN(S(=O)(=O)c2cn(C)cn2)[C@H]2CS(=O)(=O)C[C@H]21 | 0.634 |
| O=C(c1ccc(O)cn1)N1CCOC(Cc2cccc(C(F)(F)F)c2)C1 (stereo not given) | 5.08 |
| COCC(=O)N1CCCN(Cc2cc(C(C)C)no2)CC1 | 5.97 |
| Cc1nc(CC(=O)N2CCC3(CC2)CC(=O)N(CC2CCCO2)C3)cs1 (stereo not given) | -7.85 |
| CNc1ncc(CN(C)c2nc(C)c3ccc(S(C)(=O)=O)cc3n2)cn1 | -3.66 |
| COc1cc(C)c(C2CC(=O)NCc3nc4sccn4c32)cc1C (stereo not given) | -2.19 |
| CC(c1nccs1)N(C)Cc1ccc(CCC(C)(C)O)cc1 (stereo not given) | 2.55 |
| Oc1ccc(-c2c(-c3ccccc3)ncn2C[C@H]2CCCN2)cc1 | 17.5 |
| Cc1cc(C)n(CC(C)Nc2nc(C)nc3c2CCNC3)n1 (stereo not given) | 2.51 |
| Cc1nc(C(C)C)cc(N2CCC3(CCC(=O)N(CC4CC4)C3)CC2)n1 | -2.99 |
| CC(C)Cc1cc(C(=O)NCC(c2ccc(F)cc2)N(C)C)n(C)n1 (stereo not given) | -3.97 |
| COc1cccn(CC(=O)N2CCC3(CCNCC3)C2)c1=O | -11.4 |
| CS(=O)(=O)NCCC1CN(Cc2ccccc2F)CCO1 (stereo not given) | -7.31 |
| COc1nccc(N2CC[C@H](CO)[C@@H](O)C2)c1C#N | -141 |
| COc1ccc2c(c1)OCC(C(=O)NCc1ncc3c(n1)CCC3)C2 (stereo not given) | 2.15 |
| Cc1nccc(CNC(=O)CCc2c(C)nc3cc(O)nn3c2C)n1 | -1.56 |

| SMILES | cytotoxicity at 10 µM [%] |
| --- | --- |
| Cc1ccc(CC(=O)N2CCCC(n3ccnc3C(C)C)C2)cn1 (stereo not given) | -5.11 |
| CCc1nc(C2CCCN2C(=O)CCc2nc(C3CC3)no2)no1 (stereo not given) | -2.66 |
| CN(C)c1cc(C(=O)N2CCN(c3cc(C#N)ccn3)CC2)ccn1 | -9.27 |
| CN(Cc1ccccc1)C(=O)CN1CCOC(Cn2cncn2)C1 (stereo not given) | -3.66 |
| Cc1cnc(CN(C)C2CCN(CCCc3ccccc3)C2)o1 (stereo not given) | -4.02 |
| Cc1noc(C)c1CN(C)C(=O)c1ccc(C(F)(F)F)nc1 | -10 |
| Cc1nc(C2CCCN2CC(=O)Nc2cc(C(C)(C)C)nn2C)no1 (stereo not given) | -10.9 |
| CC(C)(C)C(=O)NCCc1ccn(-c2ccccc2)n1 | 1.76 |
| Cn1cncc1CN1CCc2nc3sccc3c(=O)n2CC1 | -3.75 |
| COc1ccccc1CN1C[C@@H]2COC[C@]2(COc2cccnc2)C1 | 6.24 |
| CO[C@H]1CCN(S(=O)(=O)c2cn(C)cn2)[C@H]1Cc1ccccc1 | 6.19 |
| Fc1cccc(N2CCCC3(CN(Cc4ccccn4)CCO3)C2)c1 (stereo not given) | 2.29 |
| Cn1cc(CN2CCCC23CCN(C(=O)c2ccccc2)CC3)cn1 | 0.613 |
| CC(=O)N1CCC2(CC1)COCCN2CCN(C)C | -7.98 |
| CC1c2ncc(CNC(=O)C3CC3)n2CCN1Cc1cnn(C)c1 (stereo not given) | -20.2 |
| O=C1CCCN1Cc1nnc2n1CCCN(Cc1ccco1)C2 | 3.24 |
| CC1c2ncc(Cn3cccn3)n2CCN1Cc1cccnc1 (stereo not given) | 6.49 |
| CC(C)NC(=O)[C@H]1C[C@@H]2[C@@H](C1)OCCN2Cc1cccs1 | 10.3 |
| Cc1ccc(C(=O)N2CCC3(CC2)COC(COc2ccccn2)C3)o1 (stereo not given) | -0.954 |
| CN(C)C(=O)CN1CC[C@H]2[C@H]1CCN2c1ncccn1 | 8.28 |
| COC(=O)Cn1c(=O)[nH]c2cn(-c3cccc(C)c3)c(=O)n21 | 5.42 |
| Cn1cccc1C(=O)N1C[C@@H]2CC[C@H]1CN(Cc1cscn1)C2 | 2.9 |
